Active and inactive are the calls of the source. The rule behind the calls is not given here.
Key:
Format in all cases: functional
Pseudomonas aeruginosa [1] = assay: Antibacterial activity against Pseudomonas aeruginosa assessed as growth inhibition at 100 ug/well after 24 hrs by agar well diffusion method; conditions: for zone of inhibition at 100 µg/disc: read-out: DIZ
Summary of the method: (§1)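 Agar well diffusion on […] swabbed with a 24 h broth culture. Samples were dissolved in DMSO and loaded at three per-well amounts into 6 mm wells. Incubation was 37 °C for 24 h, then inhibition zone diameter was read in mm. DMSO served as the negative control. Runs were in duplicate and averaged.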

Pseudomonas aeruginosa [2] = assay: Antibacterial activity against Pseudomonas aeruginosa assessed as growth inhibition at 25 ug/well after 24 hrs by agar well diffusion method; conditions: for zone of inhibition at 25 µg/disc: read-out: DIZ; summary of the method: as §1
Pseudomonas aeruginosa [3] = assay: Antibacterial activity against Pseudomonas aeruginosa assessed as growth inhibition at 50 ug/well after 24 hrs by agar well diffusion method; conditions: for zone of inhibition at 50 µg/disc: read-out: DIZ; summary of the method: as §1
Klebsiella pneumoniae [4] = assay: Antibacterial activity against Klebsiella pneumoniae assessed as growth inhibition at 50 ug/well after 24 hrs by agar well diffusion method; conditions: for zone of inhibition at 50 µg/disc: read-out: DIZ; summary of the method: as §1
Staphylococcus aureus [5] = assay: Antibacterial activity against Staphylococcus aureus assessed as growth inhibition at 50 ug/well after 24 hrs by agar well diffusion method; conditions: for zone of inhibition at 50 µg/disc: read-out: DIZ; summary of the method: as §1
Staphylococcus aureus [6] = assay: Antibacterial activity against Staphylococcus aureus assessed as growth inhibition at 100 ug/well after 24 hrs by agar well diffusion method; conditions: for zone of inhibition at 100 µg/disc: read-out: DIZ; summary of the method: as §1
Staphylococcus aureus [7] = assay: Antibacterial activity against Staphylococcus aureus assessed as growth inhibition at 25 ug/well after 24 hrs by agar well diffusion method; conditions: for zone of inhibition at 25 µg/disc: read-out: DIZ; summary of the method: as §1
Klebsiella pneumoniae [8] = assay: Antibacterial activity against Klebsiella pneumoniae assessed as growth inhibition at 25 ug/well after 24 hrs by agar well diffusion method; conditions: for zone of inhibition at 25 µg/disc: read-out: DIZ; summary of the method: as §1
Aspergillus niger [9] = assay: Antifungal activity against Aspergillus niger assessed as inhibition of spore germination at 25 ug/well after 48 hrs by agar well diffusion method; conditions: for zone of inhibition at 25 µg/disc: read-out: DIZ
Summary of the method: (§2)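 Well diffusion using 6 mm bored wells loaded with DMSO solutions at three per-well amounts, with a DMSO negative control. Plates were held at 28 °C for 48 h, then zone of inhibition diameter was measured in mm. Runs were in duplicate and averaged.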

Bacillus subtilis [10] = assay: Antibacterial activity against Bacillus subtilis assessed as growth inhibition at 50 ug/well after 24 hrs by agar well diffusion method; conditions: for zone of inhibition at 50 µg/disc: read-out: DIZ; summary of the method: as §1
Klebsiella pneumoniae [11] = assay: Antibacterial activity against Klebsiella pneumoniae assessed as growth inhibition at 100 ug/well after 24 hrs by agar well diffusion method; conditions: for zone of inhibition at 100 µg/disc: read-out: DIZ; summary of the method: as §1
Aspergillus niger [12] = assay: Antifungal activity against Aspergillus niger assessed as inhibition of spore germination at 50 ug/well after 48 hrs by agar well diffusion method; conditions: for zone of inhibition at 50 µg/disc: read-out: DIZ; summary of the method: as §2
Bacillus subtilis [13] = assay: Antibacterial activity against Bacillus subtilis assessed as growth inhibition at 100 ug/well after 24 hrs by agar well diffusion method; conditions: for zone of inhibition at 100 µg/disc: read-out: DIZ; summary of the method: as §1
Bacillus subtilis [14] = assay: Antibacterial activity against Bacillus subtilis assessed as growth inhibition at 25 ug/well after 24 hrs by agar well diffusion method; conditions: for zone of inhibition at 25 µg/disc: read-out: DIZ; summary of the method: as §1

Cc1ccc(-c2c[nH]c(Nc3cc(-c4ccc(C)cc4)n(-c4nc(-c5ccc(C)cc5)cs4)n3)n2)cc1
zone of inhibition at 100 µg/disc (Pseudomonas aeruginosa [1]): 10 mm | zone of inhibition at 25 µg/disc (Pseudomonas aeruginosa [2]): 6 mm | zone of inhibition at 50 µg/disc (Pseudomonas aeruginosa [3]): 7 mm | zone of inhibition at 50 µg/disc (Klebsiella pneumoniae [4]): 14 mm | zone of inhibition at 50 µg/disc (Staphylococcus aureus [5]): 14 mm | zone of inhibition at 100 µg/disc (Staphylococcus aureus [6]): 17 mm | zone of inhibition at 25 µg/disc (Staphylococcus aureus [7]): 12 mm | zone of inhibition at 25 µg/disc (Klebsiella pneumoniae [8]): 13 mm | zone of inhibition at 25 µg/disc (Aspergillus niger [9]): 16 mm | zone of inhibition at 50 µg/disc (Bacillus subtilis [10]): 13 mm | zone of inhibition at 100 µg/disc (Klebsiella pneumoniae [11]): 17 mm | zone of inhibition at 50 µg/disc (Aspergillus niger [12]): 17 mm | zone of inhibition at 100 µg/disc (Bacillus subtilis [13]): 16 mm | zone of inhibition at 25 µg/disc (Bacillus subtilis [14]): 12 mm

Cc1ccc(-c2c[nH]c(NC3=NN(C(N)=S)[C@@H](c4ccc(C)cc4)C3)n2)cc1
growth inhibition (GI) (Pseudomonas aeruginosa [1]): inactive | growth inhibition (GI) (Pseudomonas aeruginosa [2]): inactive | growth inhibition (GI) (Pseudomonas aeruginosa [3]): inactive | growth inhibition (GI) (Klebsiella pneumoniae [4]): inactive | growth inhibition (GI) (Staphylococcus aureus [5]): inactive | growth inhibition (GI) (Staphylococcus aureus [6]): inactive | growth inhibition (GI) (Staphylococcus aureus [7]): inactive | growth inhibition (GI) (Klebsiella pneumoniae [8]): inactive | growth inhibition (GI) (Aspergillus niger [9]): inactive | growth inhibition (GI) (Bacillus subtilis [10]): inactive | growth inhibition (GI) (Klebsiella pneumoniae [11]): inactive | zone of inhibition (Aspergillus niger [12]): inactive | growth inhibition (GI) (Bacillus subtilis [13]): inactive | growth inhibition (GI) (Bacillus subtilis [14]): inactive

NC(=S)n1nc(Nc2nc(-c3ccc(Cl)cc3)c[nH]2)cc1-c1ccc(Cl)cc1
zone of inhibition at 100 µg/disc (Pseudomonas aeruginosa [1]): 15 mm | zone of inhibition at 25 µg/disc (Pseudomonas aeruginosa [2]): 11 mm | zone of inhibition at 50 µg/disc (Pseudomonas aeruginosa [3]): 13 mm | zone of inhibition at 50 µg/disc (Klebsiella pneumoniae [4]): 22 mm | zone of inhibition at 50 µg/disc (Staphylococcus aureus [5]): 23 mm | zone of inhibition at 100 µg/disc (Staphylococcus aureus [6]): 25 mm | zone of inhibition at 25 µg/disc (Staphylococcus aureus [7]): 21 mm | zone of inhibition at 25 µg/disc (Klebsiella pneumoniae [8]): 20 mm | zone of inhibition at 25 µg/disc (Aspergillus niger [9]): 22 mm | zone of inhibition at 50 µg/disc (Bacillus subtilis [10]): 21 mm | zone of inhibition at 100 µg/disc (Klebsiella pneumoniae [11]): 26 mm | zone of inhibition at 50 µg/disc (Aspergillus niger [12]): 24 mm | zone of inhibition at 100 µg/disc (Bacillus subtilis [13]): 23 mm | zone of inhibition at 25 µg/disc (Bacillus subtilis [14]): 19 mm

c1ccc(-c2coc(Nc3cc(-c4ccccc4)n(-c4nc(-c5ccccc5)cs4)n3)n2)cc1
zone of inhibition at 100 µg/disc (Pseudomonas aeruginosa [1]): 6 mm | growth inhibition (GI) (Pseudomonas aeruginosa [2]): inactive | growth inhibition (GI) (Pseudomonas aeruginosa [3]): inactive | zone of inhibition at 50 µg/disc (Klebsiella pneumoniae [4]): 10 mm | zone of inhibition at 50 µg/disc (Staphylococcus aureus [5]): 10 mm | zone of inhibition at 100 µg/disc (Staphylococcus aureus [6]): 13 mm | zone of inhibition at 25 µg/disc (Staphylococcus aureus [7]): 8 mm | zone of inhibition at 25 µg/disc (Klebsiella pneumoniae [8]): 8 mm | zone of inhibition at 25 µg/disc (Aspergillus niger [9]): 9 mm | zone of inhibition at 50 µg/disc (Bacillus subtilis [10]): 10 mm | zone of inhibition at 100 µg/disc (Klebsiella pneumoniae [11]): 13 mm | zone of inhibition at 50 µg/disc (Aspergillus niger [12]): 10 mm | zone of inhibition at 100 µg/disc (Bacillus subtilis [13]): 12 mm | zone of inhibition at 25 µg/disc (Bacillus subtilis [14]): 8 mm

NC(=S)N1N=C(Nc2nc(-c3ccc(Cl)cc3)co2)C[C@@H]1c1ccc(Cl)cc1
growth inhibition (GI) (Pseudomonas aeruginosa [1]): inactive | growth inhibition (GI) (Pseudomonas aeruginosa [2]): inactive | growth inhibition (GI) (Pseudomonas aeruginosa [3]): inactive | growth inhibition (GI) (Klebsiella pneumoniae [4]): inactive | growth inhibition (GI) (Staphylococcus aureus [5]): inactive | growth inhibition (GI) (Staphylococcus aureus [6]): inactive | growth inhibition (GI) (Staphylococcus aureus [7]): inactive | growth inhibition (GI) (Klebsiella pneumoniae [8]): inactive | growth inhibition (GI) (Aspergillus niger [9]): inactive | growth inhibition (GI) (Bacillus subtilis [10]): inactive | growth inhibition (GI) (Klebsiella pneumoniae [11]): inactive | zone of inhibition (Aspergillus niger [12]): inactive | growth inhibition (GI) (Bacillus subtilis [13]): inactive | growth inhibition (GI) (Bacillus subtilis [14]): inactive

NC(=S)n1nc(Nc2nc(-c3ccccc3)cs2)cc1-c1ccccc1
zone of inhibition at 100 µg/disc (Pseudomonas aeruginosa [1]): 17 mm | zone of inhibition at 25 µg/disc (Pseudomonas aeruginosa [2]): 12 mm | zone of inhibition at 50 µg/disc (Pseudomonas aeruginosa [3]): 15 mm | zone of inhibition at 50 µg/disc (Klebsiella pneumoniae [4]): 25 mm | zone of inhibition at 50 µg/disc (Staphylococcus aureus [5]): 25 mm | zone of inhibition at 100 µg/disc (Staphylococcus aureus [6]): 26 mm | zone of inhibition at 25 µg/disc (Staphylococcus aureus [7]): 22 mm | zone of inhibition at 25 µg/disc (Klebsiella pneumoniae [8]): 23 mm | zone of inhibition at 25 µg/disc (Aspergillus niger [9]): 17 mm | zone of inhibition at 50 µg/disc (Bacillus subtilis [10]): 22 mm | zone of inhibition at 100 µg/disc (Klebsiella pneumoniae [11]): 28 mm | zone of inhibition at 50 µg/disc (Aspergillus niger [12]): 19 mm | zone of inhibition at 100 µg/disc (Bacillus subtilis [13]): 24 mm | zone of inhibition at 25 µg/disc (Bacillus subtilis [14]): 21 mm

Cc1ccc(-c2csc(Nc3cc(-c4ccc(C)cc4)n(-c4nc(-c5ccc(C)cc5)cs4)n3)n2)cc1
zone of inhibition at 100 µg/disc (Pseudomonas aeruginosa [1]): 11 mm | zone of inhibition at 25 µg/disc (Pseudomonas aeruginosa [2]): 7 mm | zone of inhibition at 50 µg/disc (Pseudomonas aeruginosa [3]): 8 mm | zone of inhibition at 50 µg/disc (Klebsiella pneumoniae [4]): 15 mm | zone of inhibition at 50 µg/disc (Staphylococcus aureus [5]): 15 mm | zone of inhibition at 100 µg/disc (Staphylococcus aureus [6]): 18 mm | zone of inhibition at 25 µg/disc (Staphylococcus aureus [7]): 14 mm | zone of inhibition at 25 µg/disc (Klebsiella pneumoniae [8]): 14 mm | zone of inhibition at 25 µg/disc (Aspergillus niger [9]): 15 mm | zone of inhibition at 50 µg/disc (Bacillus subtilis [10]): 15 mm | zone of inhibition at 100 µg/disc (Klebsiella pneumoniae [11]): 18 mm | zone of inhibition at 50 µg/disc (Aspergillus niger [12]): 16 mm | zone of inhibition at 100 µg/disc (Bacillus subtilis [13]): 18 mm | zone of inhibition at 25 µg/disc (Bacillus subtilis [14]): 14 mm

Source: ChEMBL document CHEMBL3286292, “Synthesis and antimicrobial activity of amine linked bis- and tris-heterocycles” (2014)
